# Compounds with a hit are over-represented: about 2.1% of the library has one in this group of screens.
# Autophagy mod: autophagy modulators in MEF cells, primary screen, imaging, high-content, MEF GFP-LC3; MEF GFP-LC3 puncta imaging; test concentration mostly 10 µM; calls only at 10 µM (by protocol); 190,000 tested, 0.98% active; AID 463193, 2010;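 active = percentage of spot-positive cells more than 3 SD above its plate mean, without a fluorescence outlier flag or 80% toxicity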;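 also: spot-positive cell cutoff set from DMSO-treated cells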
# Insulin prom up: insulin promoter activators in MIN6 cells, imaging, high-content screening, mouse beta cells; MIN6 insulin promoter-GFP reporter; stronger effect = higher value; z-score at 5 µM; 190,000 tested, 0.3% active;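 active = z-score above 3 at 5 µM with at least 500 cells counted in the well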
# RBBP9 inh: human RBBP9 inhibitors, primary screen, biochemical, fluorescence polarization, FP-Rh probe, HTS; Serine hydrolase RBBP9 (Homo sapiens), O75884; inhibition, % at 7.94 µM; recombinant RBBP9; 220,000 tested, 0.2% active;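 active = inhibition above the campaign mean of all tested compounds plus 3 SD, cut at about 14% in these data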;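 also: plate controls were DMSO wells with RBBP9 for no effect and wells lacking RBBP9 protein for full effect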
#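 Test system: recombinant human RBBP9. Quantity: 2.5 µM RBBP9 dispensing solution, before mixing. Detection: FP readout at 525/598 nm. Reagent: Serine-hydrolase probe FP-Rh, 375 nM pre-mixing. Measure: % inhibition. Control set: DMSO-treated enzyme wells and wells lacking RBBP9. Buffer or medium: Tris-NaCl-Pluronic buffer, pH 8.0. Times: preincubation 30 min plus labeling 45 min at 25 °C.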
# Insulin prom inh: inhibitors of insulin promoter-driven GFP, primary screen, imaging, TRM-6 cells (human fetal islet line), eGFP reporter, cell count. reporter expression induced with tamoxifen. 130,000 tested, 0.9% active. inhibition, % at 2 µM;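 active = inhibition above the mean plus 3 SD, with well images judged a real hit on visual review, cut at about 60% in these data, passing the limit was not always enough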
# PKD1 kinase inh: inhibitors of human PKD1 kinase, biochemical, fluorescence polarization; Serine/threonine-protein kinase D1 (Homo sapiens), Q15139; PKD1 kinase fluorescence polarization assay; inhibition, % (test concentration not listed); 200,000 tested, 0.056% active; AID 797, 2007; in the data active = inhibition above about 50%
# Target sequence (Q15139 whole entry, looked up): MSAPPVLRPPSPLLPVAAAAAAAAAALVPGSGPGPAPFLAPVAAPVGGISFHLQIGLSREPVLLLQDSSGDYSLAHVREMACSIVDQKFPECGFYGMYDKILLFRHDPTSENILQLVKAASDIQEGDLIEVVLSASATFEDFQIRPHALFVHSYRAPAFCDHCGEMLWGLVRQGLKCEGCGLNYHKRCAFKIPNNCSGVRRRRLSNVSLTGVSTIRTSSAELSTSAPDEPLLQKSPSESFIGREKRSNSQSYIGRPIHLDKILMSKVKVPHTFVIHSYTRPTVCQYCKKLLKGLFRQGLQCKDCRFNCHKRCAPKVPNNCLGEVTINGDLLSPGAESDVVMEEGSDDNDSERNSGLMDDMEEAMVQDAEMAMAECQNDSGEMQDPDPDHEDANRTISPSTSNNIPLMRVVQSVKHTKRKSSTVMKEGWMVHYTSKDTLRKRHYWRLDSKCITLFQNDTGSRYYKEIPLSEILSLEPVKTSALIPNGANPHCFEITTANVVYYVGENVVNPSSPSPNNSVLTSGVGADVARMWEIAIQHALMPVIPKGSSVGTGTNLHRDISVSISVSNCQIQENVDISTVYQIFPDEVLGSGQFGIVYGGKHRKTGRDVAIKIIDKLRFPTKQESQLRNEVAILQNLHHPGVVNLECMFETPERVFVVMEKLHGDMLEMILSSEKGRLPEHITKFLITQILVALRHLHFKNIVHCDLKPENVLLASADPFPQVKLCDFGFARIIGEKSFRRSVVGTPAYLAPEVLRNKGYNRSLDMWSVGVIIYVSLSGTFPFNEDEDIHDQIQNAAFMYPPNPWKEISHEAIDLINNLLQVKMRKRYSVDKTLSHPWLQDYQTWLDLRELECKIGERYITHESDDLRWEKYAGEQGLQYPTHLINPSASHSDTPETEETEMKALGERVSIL
# Arbovirus anti: antivirals against arbovirus infection, primary screen, cell-based, full library, 10K replicate subset; arbovirus infection cell-based antiviral screen; inhibition, % at 10 µM; 200,000 tested, 0.37% active; in the data active = inhibition above about 30%
# Active calls of the source: *; i = inactive; / = not tested or not shown; + = active, no number.
SMILES,Autophagy mod,Insulin prom up,RBBP9 inh,Insulin prom inh,PKD1 kinase inh,Arbovirus anti
COc1cccc(NC(=O)CSC2=C(C#N)C(c3ccco3)C3=C(CCCC3=O)N2)c1 (stereo not given),+,0.1,-1.3,/,-16.6,-19.7
c1ccc2[nH]c(-c3cscn3)nc2c1,i,/,2.0,66.7*,2.5,-0.6
COc1ccc2cc(-c3cc(C(=O)O)c4ccccc4n3)ccc2c1,i,/,-3.0,7.1,-1.8,34.2*
COC1=C/C(=C/c2c(N)n3nc(-c4ccc(C)cc4)sc3nc2=O)C=CC1=O,i,0.54,-16.4,/,-8.2,31.9*
O=C(Nc1ccc(N2CCCC2)cc1)c1ccc([N+](=O)[O-])cc1Cl,i,-0.38,-4.8,33.3,-2.9,-4.1
CCOc1ccc2[nH]c(=O)c(CN(CCc3ccccc3)C(=O)N3CCCC3)cc2c1,i,0.03,-1.3,-20.0,2.2,3.0
CC(C1CC1)N(Cc1ccccc1)C(=O)NC(=O)c1ccccc1 (stereo not given),i,0.02,-1.6,/,8.8,5.9
CN1Cc2cccc3c2C(Cc2ccccc2S3)C1 (stereo not given),i,-0.13,-7.9,-72.4,-0.3,-7.5
O=C(Nc1ccc(N2CCN(C(=O)c3cccs3)CC2)c(Cl)c1)c1ccco1,i,-0.28,-3.1,23.3,-6.4,4.2
CCN(CCO)c1cc(Cl)nc(SC)n1,i,/,-7.3,32.1,-7.4,3.5
O=C(Nc1ccccc1)c1ccc(S(=O)(=O)N(CCO)CCO)cc1,i,0,3.7,77.4*,-3.9,7.0
CCCCOc1ccc(-c2cc(C(F)(F)F)c(C#N)c(SCC(=O)O)n2)cc1,+,/,-0.7,/,-8.1,14.4
O=Cc1cn(-c2ccccc2)nc1-c1cc2c(ccc3ccccc32)oc1=O,i,0.09,-2.3,17.4,-0.8,1.9
C=CCN(c1ccccc1)S(=O)(=O)c1cccc(C(=O)OCC(=O)NC2CC2)c1,+,-0.1,-6.5,-66.7,4.4,-0.1
O=C(Nc1ccc(N2CCCCC2)cc1)c1cc([N+](=O)[O-])cc([N+](=O)[O-])c1,+,-0.65,-2.0,20.0,-0.3,-3.2
CCOc1ccc2cc(C(=O)c3ccccc3)c(=O)oc2c1,i,-0.26,-10.7,18.5,-7.7,2.0
Cc1cccc(-n2c3nc(=O)[nH]c(=O)c-3cc3c(C)nn(-c4ccccc4)c32)c1,i,-0.37,-7.0,62.5*,5.2,1.1
CCCNc1nc(N2CCCC2)nc(N2CCCC2)n1,i,/,-3.0,83.3*,1.7,-1.4
CCCn1c(-c2ccc(OC)cc2)nc2ccccc21,i,-4.66,-4.8,/,-17.4,4.5
COC(=O)c1sc2ccccc2c1-n1cccc1C(=O)C(=O)Nc1ccc(F)cc1,i,5.4*,-8.9,54.0,-7.2,-11.1
O=C(Cn1ncn2c(cc3ccccc32)c1=O)NCc1ccco1,i,3.78*,-2.6,/,0.9,2.7
Cc1nn(-c2ccccc2)c2c1C1(C(=O)Nc3ccccc31)N1C(=N2)Sc2ccccc21 (stereo not given),+,0.27,-0.2,/,2.1,-14.6
COc1cccc(S(=O)(=O)N2CCN(c3ccccc3F)CC2)c1,i,-0.14,-1.6,20.0,3.6,10.4
O=C1c2ccccc2-c2c1cccc2C(=O)N1CCN(C(=O)c2ccco2)CC1,i,-0.38,-14.4,-69.6,-6.4,3.4
CCCCCC(=O)NNC(=O)Nc1ccccc1,i,0.98,10.6,/,-6.5,-2.7
SMILES,Autophagy mod,Insulin prom up,RBBP9 inh,Insulin prom inh,PKD1 kinase inh,Arbovirus anti
N#Cc1c(C(F)(F)F)cc(-c2ccco2)nc1SCc1ccncc1,i,1.86,0.4,/,-4.6,-17.3
Cc1ccc(N(CCC(=O)NC(C)(C)C)S(=O)(=O)c2ccc(C)cc2)cc1,+,-0.19,-4.1,-40.0,3.7,11.7
O=C(O)c1ccccc1Nc1cccc(C(F)(F)F)c1,i,/,9.8,13.6,-15.6,38.4*
COC(=O)c1sc(N2C(=O)c3oc4ccccc4c(=O)c3C2c2cccs2)nc1C (stereo not given),+,-0.13,-1.0,70.0,-8.5,-19.6
Cc1ccc(/C=N/N=C/c2ccc(C)cc2)cc1,i,0,-4.4,-14.3,0.4,-1.1
CCCCN(CCCC)C(=O)C[n+]1cccc(/C=N/O)c1,i,0.58,-5.3,70.6*,-0.1,3.3
COc1ccc(OC)c(NC(=O)C2COc3ccccc3O2)c1 (stereo not given),i,1.25,-0.5,-36.4,11.3,14.7
COc1ccc2c(OC)cc(-c3ccccc3)nc2c1,i,/,8.7,100.0*,-7.3,-16.7
N#Cc1ccc2c(c1)nc1ccccn12,i,-0.24,-1.0,78.6*,0.2,-0.8
COCCCN1C(=O)c2ccccc2C1C(=O)NC1CCCCCC1 (stereo not given),i,0.66,-10.3,-72.2,-6.7,3.1
Cc1ccc(Nc2nc(NCCCN3CCOCC3)nc(N)c2[N+](=O)[O-])cc1,+,-0.27,-2.5,6.2,10.7,15.0
Cc1onc(-c2ccccc2Cl)c1C(=O)Nc1ccc(-c2cn3cccnc3n2)cc1,i,0.31,-1.4,-54.5,6.2,3.0
Cc1oc2c(c1C(=O)NCCCC(=O)O)CCCC2,i,/,0.8,-10.1,-4.0,5.9
COc1ccc(Cl)cc1NC(=O)C1COc2ccccc2O1 (stereo not given),i,-0.9,1.6,7.0,0.9,32.1*
O=C(COC(=O)c1ccc(NS(=O)(=O)c2cccs2)cc1)Nc1nc2c(F)c(F)c(F)cc2s1,i,0.21,-16.2,33.3,7.2,33.5*
Cc1nn2c(-c3ccccc3)c(-c3ccccc3)nc2[nH]c1=O,i,-0.27,7.0,17.9,-17.0,31.7*
O=C(Nc1ccccc1)N1CCC(=S)Nc2ccccc21,i,0.11,1.0,23.1,-6.3,3.8
O=C(CCc1nc(-c2cccs2)no1)NCc1ccc(F)cc1Cl,+,-1.11,-8.3,/,3.1,-0.7
CCc1nnc2n1N=C(c1ccc(-c3cc(Cl)ccc3Cl)o1)CS2,+,-0.58,-4.7,/,-14.5,-8.7
COC(=O)C1=C(C)N=C2SC(C#N)=C(N)N2C1c1cccc(OC)c1 (stereo not given),i,0.01,2.5,100.0*,-1.6,7.8
O=[N+]([O-])c1ccc(N/N=C/c2c[nH]c3ccccc23)c(S(=O)(=O)Nc2ccc(Cl)cc2)c1,+,/,11.0,-20.0,-4.2,-42.5
Cn1cc(/C=N/NC(=O)c2cccc([N+](=O)[O-])c2)c2ccccc21,i,-0.18,-6.8,/,4.8,-14.7
